For 42 molecules, Activity and Potentiation results are on record in ChEMBL document CHEMBL1132292, “Potentiation of cADPR-induced Ca(2+)-release by methylxanthine analogues” (1999).

The subject of assay [1] is Lytechinus pictus. As to the kind of experiment: Percent of 1 mM Caffeine effect to release [Ca2+] at 1 mM in sea urchin egg homogenate.
Assay [2] deals with Lytechinus pictus. Put plainly: Calcium release in sea urchin egg homogenate at 2 mM as percent of 1 mM caffeine effect.
The nature of assay [3]: Compound was screened for their ability to potentiate [Ca2+] release induced by cADRP(an endogenous modulator of ryanodine receptor) in sea urchin egg homogenates at a concentration of 2 mM. The assay is classed as functional, tissue-based. A digest of the protocol: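 Lytechinus pictus egg homogenate (2.5%, from 50% stocks), Ca2+-loaded 3 h at room temperature in Glu-IM (pH 7.2) with 0.5 mM ATP, phosphocreatine/creatine phosphokinase, oligomycin, antimycin, azide and 3 μM fluo-3. Fluo-3 fluorescence (ex 490/em 535 nm) read at 17 °C. Methylxanthine at 2 mM added 1 min before a daily-chosen, slightly active cADPR concentration. Caffeine run daily as standard.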

Assay [4] in a line: compound was screened for their ability to potentiate [Ca2+] release induced by cADRP(an endogenous modulator of ryanodine receptor) in sea urchin egg homogenates at a concentration 2 mM. Type of assay: functional, tissue-based. In outline:
(§1)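 Lytechinus pictus egg homogenate (2.5%, from 50% stocks) in Glu-IM (pH 7.2, Hepes). It was Ca2+-loaded for 3 h at room temperature with 0.5 mM ATP, creatine kinase/phosphocreatine, oligomycin, antimycin, azide and 3 μM fluo-3. Fluo-3 fluorescence (ex 490/em 535 nm) was read at 17 °C. Methylxanthine was added 1 min before a slightly releasing cADPR concentration chosen from each experiment's cADPR concentration–response curve. Caffeine was run daily as standard.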

Assay [5] is described as follows: compound was screened for their ability to potentiate [Ca2+] release induced by cADRP(an endogenous modulator of ryanodine receptor) in sea urchin egg homogenates at a concentration 1 mM. The assay is classed as functional, tissue-based. In outline: as §1
The nature of assay [6]: Calcium release at 2 mM as percent of 1 mM caffeine effect.

In the assay with Lytechinus pictus [1], `Cn1c(=O)c2c(ncn2CCCCCCCCCCO)n(C)c1=O` gave an Activity of 113%.

As to `CC(O)CCCCCCn1cnc2c1c(=O)n(C)c(=O)n2C` (stereo not drawn), the Activity with Lytechinus pictus [1] stood at 98%.

Regarding `C#CCn1c(=O)c2c(ncn2CCCCCCC(C)=O)n(C)c1=O`, in the assay with Lytechinus pictus [1], the Activity is listed as 98%.

As for `Cn1c(=O)c2c(ncn2CC(=O)O)n(C)c1=O` [ACEFYLLINE], the Activity in the assay with Lytechinus pictus [1] was found to be 1.4%.

With `Cn1cnc2c1c(=O)n(CCCCCC(=O)O)c(=O)n2C`, the Activity in the assay with Lytechinus pictus [1] is recorded as 61%.

Turning to `CC(=O)CCn1cnc2c1c(=O)n(C)c(=O)n2C`, the Activity in the assay on Lytechinus pictus [2] is reported as 97%.

As to `CC(O)CCCn1cnc2c1c(=O)n(C)c(=O)n2C` (stereo not drawn), in the assay with Lytechinus pictus [2], the Activity was 82%.

For the molecule `CC(O)Cn1cnc2c1c(=O)n(C)c(=O)n2C` (stereo not drawn) [PROXYPHYLLINE], the Activity in the assay with Lytechinus pictus [2] is 47%.

`O=c1[nH]c(=O)c2nc[nH]c2[nH]1`: in assay [3], the Potentiation was found to be 41%.

In the assay on Lytechinus pictus [1], `CCOC(=O)Cn1cnc2c1c(=O)n(C)c(=O)n2C` yielded an Activity of 87%.

With `CC(O)Cn1c(=O)c2c(ncn2C)n(C)c1=O` (stereo not drawn) [PROTHEOBROMINE], the Activity in the assay with Lytechinus pictus [2] was 83%.

Regarding `CC(=O)CCCCCCCCn1cnc2c1c(=O)n(C)c(=O)n2C`, the Activity in the assay with Lytechinus pictus [1] is 62%.

For the molecule `Cn1c(=O)c2c(ncn2CCO)n(C)c1=O` [ETOFYLLINE], the Activity in the assay on Lytechinus pictus [2] was determined as 43%.

Take `CC(=O)CCCCCn1c(=O)c2c(ncn2CCCCCC(C)=O)n(C)c1=O`: in the assay on Lytechinus pictus [2], the Activity is on record as 54%.

Consider `CC(=O)CCCCCCn1c(=O)c2c(ncn2C)n(C)c1=O`, for which the Activity in the assay with Lytechinus pictus [2] was determined as 76%.

Take `C#CCn1c(=O)c2c(ncn2CCCC(C)=O)n(C)c1=O`: the Activity in the assay with Lytechinus pictus [2] is on record as 81%.

Regarding `Cn1c(=O)c2c(ncn2CCCCCc2ccccc2)n(C)c1=O`, in the assay on Lytechinus pictus [2], the Activity turned out to be 70%.

In the case of `CC(=O)Cn1cnc2c1c(=O)n(C)c(=O)n2C`, the Activity in the assay on Lytechinus pictus [2] is recorded as 65%.

Regarding `CC(=O)CCCCCn1c(=O)c2c(ncn2CCCC(C)=O)n(C)c1=O`, the Activity in the assay on Lytechinus pictus [2] came to 38%.

As for `Cn1c(=O)c2ncn(C)c2n(C)c1=O`, the Potentiation in assay [4] came out at 28.7%.

With `CCOC(=O)CCCCCn1c(=O)c2c(ncn2C)n(C)c1=O`, the Activity in the assay with Lytechinus pictus [1] stood at 103%.

With `CC(=O)CCCn1c(=O)c2c(ncn2C)n(C)c1=O`, in the assay on Lytechinus pictus [2], the Activity stood at 37%.

Consider `CC(=O)CCCCCCn1cnc2c1c(=O)n(C)c(=O)n2C`, for which the Activity in the assay on Lytechinus pictus [2] came to 112%.

For `Cn1c(=O)c2c(ncn2C)n(C)c1=O` [CAFFEINE], the Potentiation in assay [5] is 100%. Besides, the Activity in assay [6] is given as 100%.

For the molecule `CC(=O)CCCCCn1cnc2c1c(=O)n(C)c(=O)n2C`, in the assay with Lytechinus pictus [2], the Activity worked out at 107%.

`CC(O)CCCn1c(=O)c2c(ncn2C)n(C)c1=O` (stereo not drawn): the Activity with Lytechinus pictus [2] is recorded as 59%.

Turning to `Cn1c(=O)c2c(ncn2CCCCO)n(C)c1=O`, in the assay on Lytechinus pictus [2], the Activity is listed as 81%.

For `Cn1c(=O)c2c(ncn2CCCCCC(=O)O)n(C)c1=O`, in the assay with Lytechinus pictus [1], the Activity was 9.4%.

With `CC(=O)Cn1c(=O)c2c(ncn2C)n(C)c1=O`, in the assay with Lytechinus pictus [2], the Activity is 43%.

For `Cn1c(=O)c2[nH]cnc2n(C)c1=O`, in assay [3], the Potentiation was 95.3%.

On to `C=CCn1cnc2c1c(=O)n(C)c(=O)n2C`, for which the Activity with Lytechinus pictus [2] was 100%.

For the molecule `CC(O)CCCCCn1c(=O)c2c(ncn2C)n(C)c1=O` (stereo not drawn), the Activity with Lytechinus pictus [2] was determined as 54%.

`CC(=O)Cn1c(=O)c2c(ncn2CC(C)=O)n(C)c1=O`: the Activity in the assay with Lytechinus pictus [2] is given as 17%.

As to `CCOC(=O)CCCCCn1cnc2c1c(=O)n(C)c(=O)n2C`, the Activity with Lytechinus pictus [1] was 145%.

With `CC(=O)CCCCn1cnc2c1c(=O)n(C)c(=O)n2C` [LOMIFYLLINE], the Activity in the assay on Lytechinus pictus [2] turned out to be 65%.

`CC(=O)CCn1c(=O)c2c(ncn2C)n(C)c1=O`: the Activity with Lytechinus pictus [2] is given as 46%.

`CC(O)CCCCCn1cnc2c1c(=O)n(C)c(=O)n2C` (stereo not drawn): in the assay with Lytechinus pictus [2], the Activity turned out to be 105%.

In the assay with Lytechinus pictus [1], `Cn1c(=O)c2c(ncn2CCCCCCO)n(C)c1=O` displayed an Activity of 97%.

As to `CC(=O)CCCn1cnc2c1c(=O)n(CC(C)=O)c(=O)n2C`, in the assay with Lytechinus pictus [2], the Activity stood at 6.7%.

Consider `CC(=O)CCCCCn1c(=O)c2c(ncn2C)n(C)c1=O`, for which the Activity in the assay with Lytechinus pictus [2] amounted to 96%.

Regarding `CC(=O)CCCn1cnc2c1c(=O)n(C)c(=O)n2C`, the Activity in the assay on Lytechinus pictus [2] stood at 60%.

Turning to `Cn1c(=O)c2nc[nH]c2n(C)c1=O.O` [THEOPHYLLINE], the Activity with Lytechinus pictus [2] is 106%.
